Data published in ChEMBL document CHEMBL1139478, “Piperazinobenzopyranones and phenalkylaminobenzopyranones: potent inhibitors of breast cancer resistance protein (ABCG2)” (J Med Chem, 2005).

Legend:
[1] = Cytotoxicity against mitoxantrone-sensitive human HCT116 cells at 10 uM assessed as viable cells after 48 hrs; format: cell-based, HCT-116; conditions: read-out: Activity
Procedure, shortened: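 HCT116/S cells exposed to compound at 10, 1 and 0.1 μM; cell cycle distribution (G0/G1, S, G2/M) and viability by flow cytometry after trypsin/spermine detergent buffer 10 min room temperature, trypsin inhibitor plus ribonuclease A 10 min, then PI 10 min, read immediately.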

[2] = target: T1, Broad substrate specificity ATP-binding cassette transporter ABCG2 (Homo sapiens, UniProt Q9UNQ0); experiment: Inhibition of BCRP expressed in mitoxantrone-resistant human HCT116 cells assessed as increase in mitoxantrone accumulation at 10 uM after 15 mins; format: cell-based; conditions: hct-116, 0.25 h
T1 sequence (Q9UNQ0 whole entry): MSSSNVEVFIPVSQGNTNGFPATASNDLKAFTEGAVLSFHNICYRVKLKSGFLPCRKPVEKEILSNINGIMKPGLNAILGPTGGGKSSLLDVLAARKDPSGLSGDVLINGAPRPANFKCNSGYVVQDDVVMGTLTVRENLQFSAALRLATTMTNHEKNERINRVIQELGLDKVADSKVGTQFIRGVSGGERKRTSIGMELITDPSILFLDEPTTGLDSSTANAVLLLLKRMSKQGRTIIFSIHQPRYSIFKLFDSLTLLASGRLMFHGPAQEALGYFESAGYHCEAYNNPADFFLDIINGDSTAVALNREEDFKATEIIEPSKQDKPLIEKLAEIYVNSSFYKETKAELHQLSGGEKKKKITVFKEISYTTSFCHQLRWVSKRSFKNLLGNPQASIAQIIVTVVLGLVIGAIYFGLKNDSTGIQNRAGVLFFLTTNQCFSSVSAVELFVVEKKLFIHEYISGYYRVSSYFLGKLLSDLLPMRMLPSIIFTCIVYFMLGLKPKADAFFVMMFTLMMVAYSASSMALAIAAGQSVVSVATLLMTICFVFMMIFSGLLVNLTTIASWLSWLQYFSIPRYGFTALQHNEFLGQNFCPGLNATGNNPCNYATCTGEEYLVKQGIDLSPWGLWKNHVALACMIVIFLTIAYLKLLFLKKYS
Procedure, shortened: (§1)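 HCT116/R cells from ~90% confluent flasks, trypsinized, washed and resuspended at 10^6 cells/mL in serum-free RPMI. Preincubated 15 min at 37 °C with modulator (10 to 0.1 μM final, from 10 mM DMSO stock), then 3 μM mitoxantrone added for 30 min. Stopped with ice-cold PBS, washed; intracellular mitoxantrone by flow cytometry (488 nm excitation, 670 nm band-pass), mean fluorescence intensity in arbitrary units.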

HCT-116 [3] = experiment: Potentiation of mitoxantrone-induced cytotoxicity in mitoxantrone-resistant human HCT116 cells at 10 uM assessed as dead cells after 48 hrs by flow cytometry; format: cell-based; conditions: hct-116, 48 h
Procedure, shortened: (§2)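 After 24 h attachment, HCT116/R medium replaced with fresh medium holding 1 μM mitoxantrone plus modulator (10, 1, 0.1 μM); 48 h at 37 °C, PBS washes. Dead cells by propidium iodide uptake (2 μg/mL) in unfixed cells, FSC/FL2 flow cytometry; apoptosis by annexin V-FITC/PI staining, 10 min room temperature, flow cytometry; viable, apoptotic and dead percentages reported.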

HCT-116 [4] = experiment: Potentiation of mitoxantrone-induced cytotoxicity in mitoxantrone-resistant human HCT116 cells at 10 uM assessed as apoptotic cells after 48 hrs by flow cytometry; format: cell-based; conditions: hct-116, 48 h; procedure, shortened: as §2
[5] = target: T1, Broad substrate specificity ATP-binding cassette transporter ABCG2; experiment: Inhibition of BCRP expressed in mitoxantrone-resistant human HCT116 cells assessed as increase in mitoxantrone accumulation at 1 uM after 15 mins; format: cell-based; conditions: hct-116, 0.25 h; procedure, shortened: as §1

With `CCCCN1CCN(C(=O)c2cc(=O)c3c(O)cccc3o2)CC1` as the compound, how does the viability at 48 h, 10 µM [1] read?
Its viability at 48 h, 10 µM is 60%.

And the Fluorescence intensity [2]?
The Fluorescence intensity was 223 a.u.

And the Activity (HCT-116 [3])?
The Activity was 22%.

And the Activity (HCT-116 [4])?
Its Activity is 27%.

Which Fluorescence intensity [2] does the source give for `Cc1ccc(NC(=O)c2ccc(CN3CCN(C)CC3)cc2)cc1Nc1nccc(-c2cccnc2)n1` [IMATINIB] here?
Its Fluorescence intensity is 334 a.u.

Which Fluorescence intensity [2] does the source give for `O=C(c1cc(=O)c2c(O)cccc2o1)N1CCN(CCO)CC1` here?
Its Fluorescence intensity is 72 a.u.

With `CC(=O)N1CCN(C(=O)c2cc(=O)c3c(O)cccc3o2)CC1` as the compound, how does the Fluorescence intensity [2] read?
The Fluorescence intensity was 112 a.u.

For `COc1ccc(CNC(=O)c2cc(=O)c3c(O)cccc3o2)cc1OC`, which Fluorescence intensity [2] is on record?
Its Fluorescence intensity is 197 a.u.

With `CC(C)CN1CCN(C(=O)c2cc(=O)c3c(O)cccc3o2)CC1` as the compound, how does the Fluorescence intensity [2] read?
The Fluorescence intensity was 92 a.u.

With `COc1ccc2c3c([nH]c2c1)[C@H](C=C(C)C)N1C(=O)[C@@H]2CCCN2C(=O)[C@@H]1C3` [FUMITREMORGIN] as the compound, how does the Fluorescence intensity [2] read?
Its Fluorescence intensity is 315 a.u.

For `CC(C)(C)OC(=O)N1CCN(C(=O)c2cc(=O)c3c(O)cccc3o2)CC1`, which viability at 48 h, 10 µM [1] is on record?
Its viability at 48 h, 10 µM is 60%.

And the Fluorescence intensity [2]?
The Fluorescence intensity was 179 a.u.

For `CCN1CCN(C(=O)c2cc(=O)c3c(O)cccc3o2)CC1`, which Fluorescence intensity [2] is on record?
Its Fluorescence intensity is 108 a.u.

For `O=C(c1cc(=O)c2c(O)cccc2o1)N1CCN(CC2CCCCC2)CC1`, which Fluorescence intensity [2] is on record?
The Fluorescence intensity was 92 a.u.

For `CCCN1CCN(C(=O)c2cc(=O)c3c(O)cccc3o2)CC1`, which Fluorescence intensity [2] is on record?
The Fluorescence intensity was 104 a.u.

With `COc1ccc(CCNC(=O)c2cc(=O)c3c(O)cccc3o2)cc1` as the compound, how does the Activity [5] read?
The Activity was “Active”.

What about the Fluorescence intensity [2] of the same compound?
Its Fluorescence intensity is 320 a.u.

And the Activity (HCT-116 [3])?
Its Activity is 8%.

And the Activity (HCT-116 [4])?
Its Activity is 42%.

With `O=C(c1cc(=O)c2c(O)cccc2o1)N1CCNCC1` as the compound, how does the Fluorescence intensity [2] read?
Its Fluorescence intensity is 86 a.u.

For `CCCCCN1CCN(C(=O)c2cc(=O)c3c(O)cccc3o2)CC1`, which Fluorescence intensity [2] is on record?
Its Fluorescence intensity is 225 a.u.

Which results are given for `O=C(NCCc1ccccc1)c1cc(=O)c2c(O)cccc2o1`?
viability at 48 h, 10 µM [1]: 60%; Fluorescence intensity [2]: 282 a.u.

For `COc1ccc(CCNC(=O)c2cc(=O)c3c(O)cccc3o2)cc1OC`, which Activity [5] is on record?
The Activity was “Active”.

What about the viability at 48 h, 10 µM [1] of the same compound?
Its viability at 48 h, 10 µM is 60%.

What about the Fluorescence intensity [2] of the same compound?
The Fluorescence intensity was 315 a.u.
